# eIF4E-4G inh: eIF4E–eIF4G protein interaction inhibitors, primary screen, biochemical, uHTS, TR-FRET, eIF4GI fragment; Eukaryotic translation initiation factor 4E (Mus musculus) + Eukaryotic translation …; TR-FRET eIF4E-eIF4GI(517-606) binding, 2 h; inhibition, % at 21.7 µM; 220,000 tested, 0.37% active;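 note: 0% = full FRET control wells and 100% = background wells lacking eIF4GI fragment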
# Wee1 stabilizer: Wee1 degradation inhibitors, primary screen, cell-based, HeLa, Wee1K328M-luciferase, luminescence; HeLa Luc-Wee1K328M stability; 100% = proteasome inhibitor MG132 effect; reporter increase, % at 5 µM; 220,000 tested, 1.2% active; Wee1-like protein kinase (Homo sapiens), P30291;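 active = activation above the mean of all tested compounds plus 3 SD, set per screening run, cut at about 8.8% in these data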;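 note: cells exposed to compound for 20 h before luminescence read; 0% = DMSO alone and 100% = MG132 at 30 µM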
# RBBP9 inh: human RBBP9 inhibitors, primary screen, biochemical, fluorescence polarization, FP-Rh probe, HTS. recombinant RBBP9. Serine hydrolase RBBP9 (Homo sapiens), O75884. inhibition, % at 7.94 µM. AID 1515, 2009. 220,000 tested, 0.2% active;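 active = inhibition above the campaign mean of all tested compounds plus 3 SD, cut at about 14% in these data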;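 note: plate controls were DMSO wells with RBBP9 for no effect and wells lacking RBBP9 protein for full effect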
# Target sequence (O75884 whole entry, looked up): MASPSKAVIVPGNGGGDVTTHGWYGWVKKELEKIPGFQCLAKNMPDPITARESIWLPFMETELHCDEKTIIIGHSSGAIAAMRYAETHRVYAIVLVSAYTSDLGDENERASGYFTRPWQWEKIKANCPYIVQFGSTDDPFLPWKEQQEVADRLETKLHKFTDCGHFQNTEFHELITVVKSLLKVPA
#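 Measured by: FP readout at 525/598 nm; material: recombinant human RBBP9; also added: Serine-hydrolase probe FP-Rh, 375 nM pre-mixing; medium: Tris buffer pH 8.0, NaCl, Pluronic; replication: one well per compound; doses: one concentration, 7.94 µM nominal, 0.794% DMSO; timing: preincubation 30 min plus labeling 45 min at 25 °C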
# 14-3-3 Bad inh: inhibitors of 14-3-3 zeta/Bad binding, primary screen, biochemical, TR-FRET, bovine 14-3-3 zeta. 220,000 tested, 0.71% active. inhibition, % at 21.7 µM. TR-FRET 14-3-3zeta/Dy647-pBad peptide displacement, 1 h;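 active = inhibition above about 70%, limit read from the data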;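 note: 0% = full 14-3-3 plus peptide FRET controls and 100% = background without 14-3-3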
# p47phox inh: p47phox/p22phox peptide binding inhibitors, primary screen, biochemical, uHTS, NADPH oxidase regulatory subunit; Neutrophil cytosol factor 1 (Homo sapiens), P14598; fluorescence polarization, 2 h; inhibition, % at 24.7 µM; 220,000 tested, 0.53% active; AID 1274, 2008;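 note: 0% = p47phox with labelled peptide and 100% = labelled peptide alone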
# Target sequence (P14598 whole entry, looked up): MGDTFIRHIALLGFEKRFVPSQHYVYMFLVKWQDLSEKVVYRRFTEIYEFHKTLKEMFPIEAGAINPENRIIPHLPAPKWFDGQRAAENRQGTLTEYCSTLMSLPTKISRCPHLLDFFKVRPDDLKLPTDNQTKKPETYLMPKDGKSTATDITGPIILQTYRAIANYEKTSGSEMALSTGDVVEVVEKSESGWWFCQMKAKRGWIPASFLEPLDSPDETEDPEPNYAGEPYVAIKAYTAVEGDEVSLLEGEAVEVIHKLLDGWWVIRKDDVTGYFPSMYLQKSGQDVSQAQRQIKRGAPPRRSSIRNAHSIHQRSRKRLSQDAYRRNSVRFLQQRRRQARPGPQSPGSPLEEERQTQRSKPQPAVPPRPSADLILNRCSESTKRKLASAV
# Numbers without * were called inactive; / = no result shown; [ ] = dose if it differs, or a comment. Compounds with a hit are over-represented: about 2.8% of the library has one in this group of screens.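 Rule for the calls, unless noted: active = inhibition above about 30% (limit read from the data); inactive = the rest.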
SMILES,eIF4E-4G inh,Wee1 stabilizer,RBBP9 inh,14-3-3 Bad inh,p47phox inh
COc1ccc(CC(=O)N2CCc3ccccc32)cc1,2,1,0,-8,6
Cc1ccc(OCCSCc2nnc(NC(=O)Nc3cccc(Cl)c3)s2)cc1,-7,0,-2,-14,-36
COC(=O)c1ccccc1NC(=O)Nc1cnccn1,4,-2,0,-3,-2
COc1ccc(CC(=O)Nc2nc(-c3cccc([N+](=O)[O-])c3)cs2)cc1,2,10*,-14,-17,1
C[C@]12CC[C@@H]3c4cc(O)c(O)cc4CC[C@H]3[C@@H]1CC[C@@H]2O,13,1,24*,11,14
C=CCNC(=S)N1CCN(CCN=CC2=C(O)CC(c3ccco3)CC2=O)CC1 (stereo unspecified),-9,-3,-8,-15,35*
CC1CCc2sc(C(=O)OC(C)C(=O)Nc3ncc(Cl)cc3Cl)cc2C1 (stereo unspecified),-4,10*,4,-4,-22
O=C(Nc1ccc(N2CCOCC2)c(Cl)c1)c1ccc(Br)o1,10,11*,1,-12,-4
COc1cc(-c2ccc(NC(=O)CN3CCCCC3)c(OC)c2)ccc1NC(=O)CN1CCCCC1,/,8.9*,1,/,/
Cc1ccc2c(c1)C(SCC(=O)NCCc1ccccc1)CC1(CCCC1)O2 (stereo unspecified),4,2,6,-16,-4
Cc1cc(-c2nnc3n2N=C(c2ccc(-c4ccccc4)cc2)CS3)n[nH]1,-10,-3,-15,-6,-25
COc1cc([N+](=O)[O-])ccc1-c1ccc(C(=O)Nc2ccc(NC(C)=O)cc2)o1,29,-1,-2,95*[fluorescence artefact?],28
COC(=O)c1cc(NS(=O)(=O)c2ccc(C)c3ccccc23)ccc1N1CCOCC1,7,9.0*,0,6,-15
CCn1cc(C(=O)O)c(=O)c2cc(F)c(N/N=C/c3ccccc3[N+](=O)[O-])cc21,4,-1,-6,19,-20
CCCCOc1ccc(/C(N)=N/O)cc1,-2,0,-12,4,-3
O=C(O)COc1ccc(/C=N/NC(=O)c2ccc(-c3csc(Nc4ccc(Cl)cc4)n3)cc2)cc1,72*,0,2,94*,-89
C/C(=N\O)C(C)(C)Nc1ccc(Br)cc1,-1,-5,-3,0,-6
O=C(COc1ccc(Cl)cc1Cl)Nc1ccc(CN2CCCCC2)cc1,1,1,0,-4,38*
CCC(C)N1CCN(C(=O)c2cccs2)CC1 (stereo unspecified),0,-1,1,70*,-15
COc1cc(S(=O)(=O)N2CCOCC2)ccc1NC(=O)CSc1n[nH]c(=O)[nH]c1=O,2,0,-8,-1,8
COc1cc(C)c(CNc2ccc(OC)c(OC)c2)cc1C,13,-1,1,80*,17
CC(C)c1ccc(NC2=NCC(=O)N2Cc2cccs2)cc1,-4,-2,-4,9,-4
O=C(Nc1nnc(SCc2ccc(F)cc2)s1)c1ccc2ncsc2c1,54*,-2,-5,80*,-25
COc1ccccc1C1(O)CCN(CC(=O)Nc2nc(-c3ccccc3)cs2)CC1,4,5,2,-1,-15
COC(=O)c1ccc(CN2C(=O)NC3(CCCCC3)C2=O)cc1,-1,-4,-2,-14,-6
SMILES,eIF4E-4G inh,Wee1 stabilizer,RBBP9 inh,14-3-3 Bad inh,p47phox inh
N#Cc1c(NC(=O)c2cccnc2)sc2c1CCC2,/,6,-10,/,-3
CN(Cc1c(O)ccc2c1oc(=O)c1ccccc12)C1CCCCC1,14,0,-4,87*,4
CN(C)c1nc(SCc2ccc(Cl)cc2)nc2c1CCCC2,-2,-3,-10,-2,1
O=C(c1ccc(F)cc1)C(CCCCCC(CN1CCOCC1)C(=O)c1ccc(F)cc1)CN1CCOCC1 (stereo unspecified),2,1,-7,70*,0
c1ccc(CN(Cc2ccccc2)c2ncnc3c2nnn3Cc2ccccc2)cc1,3,3,5,2,-7
C=CCN(Cc1cn(C)nc1-c1cccc(Cl)c1)C1CCS(=O)(=O)C1 (stereo unspecified),-2,-3,-7,96*,-1
C#CCOCCOCCOCCNc1nc(N2CCN(C(=O)[C@H]([C@@H](C)O)n3cc(CCCCN)nn3)CC2)nc(N2CCN(C(=O)[C@H](C)n3cc(CCCN=C(N)N)nn3)CC2)n1,0,0,0,12,11
CC1(C)CC2(CC(c3ccccc3)Oc3cc(O)ccc32)NC(=S)N1 (stereo unspecified),-11,-3,3,3,-5
CC(=O)OCCCN1c2ccccc2Nc2nnc(-c3ccccc3)cc21,3,9.1*,-1,3,-15
O=C1CCCC2=C1C(c1ccc(Br)cc1)c1c([nH]c(=S)[nH]c1=O)N2 (stereo unspecified),59*,0,-1,38,10
Cc1ccc(SCCN)cc1C,0,2,-4,0,/
O=C(NCCN1CCCCC1)c1ccc(Oc2cc(Cl)cc(Cl)c2)o1,6,2,-7,-1,30*
COc1cc(NC(=O)c2cc3ccccc3cc2O)c(OC)cc1Cl,-5,7,4,-12,-9
CCn1[nH]c(=O)c(=Nc2c(C)n(C)n(-c3ccccc3)c2=O)cc1-c1ccc(Cl)cc1,2,-3,2,91*[fluorescence artefact?],-13
CN(c1nc2ccccc2n2c(C3CC3)nnc12)S(=O)(=O)c1ccccc1,4,-2,-8,15,-6
COc1ccc2nc(SC)cc(C)c2c1,-1,-2,1,0,-8
Cc1cc(C)c(S(=O)(=O)/N=C2/C=C(Sc3ncn[nH]3)C(=O)c3ccccc32)cc1C,26,-3,8,76*[fluorescence artefact?],54*
O=C(C1=C[C@@H](C2CCCCC2)C[C@@H](OCCCCO)O1)N1CCOCC1,3,-1,3,3,/
COc1cc(NC(=O)C2CCCCC2)c(OC)cc1NC(=O)CN1CCCCC1,9,1,-1,-8,-17
CCO[C@@H]1OC(C(=O)N2CCN(Cc3ccccc3)CC2)=C[C@H](c2coc3ccccc3c2=O)[C@H]1CCCO,4,0,1,4,-15
COC(=O)C1CCN(C(=O)CSc2nc3ccc(OC)cc3[nH]2)CC1,1,-2,-13,5,10

# Screens deposited in PubChem by several laboratories.
